Laboratory results from ChEMBL document CHEMBL4270529, “Rational design of mitochondria-targeted pyruvate dehydrogenase kinase 1 inhibitors with improved selectivity and antiproliferative activity” (Eur J Med Chem, 2018).
Activity calls are given as the source filed them. No cut-off for these calls is given here.

Assays:
MCF7 = experiment: Cytotoxicity against human MCF7 cells assessed as decrease in cell viability after 72 hrs by MTT assay; format: functional, cell-based
How it was run: (§1)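 MTT viability assay. Cells seeded per well: NCI-H1650 5000, MCF-7 and A375 3500, BEAS-2B 4000; cultured 24 h before dosing. Seven concentrations were tested, 10–0.16 µM in PBS with 1% DMSO; DAP was tested at 40–0.63 µM. Exposure 72 h, then MTT 0.5 mg/mL for 4 h at 37 °C. Formazan was dissolved in DMSO and read at 570 nm. IC50 is the mean of three independent experiments.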

A-375 = experiment: Cytotoxicity against human A375 cells assessed as decrease in cell viability after 72 hrs by MTT assay; format: functional, cell-based; how it was run: as §1
[1] = Selectivity index, ratio of IC50 for human BEAS2B cells to IC50 for human NCI-H1650 cells; format: toxicity; conditions: BEAS2B cells versus NCI-H1650 cells, read-out: Ratio IC50
How it was run: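 Selectivity index = IC50 in normal bronchial epithelial BEAS-2B cells divided by IC50 in NCI-H1650 cells, both from the 72 h MTT assay. IC50 is the mean of three independent experiments.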

[2] = biological target: Mitogen-activated protein kinase 3 (Homo sapiens, UniProt P27361); experiment: Inhibition of ERK phosphorylation in human NCI-H1650 cells at 2 uM after 12 hrs by Western blot analysis; format: cell-based; conditions: nci-h1650, 12 h
Sequence of Mitogen-activated protein kinase 3 (P27361 whole entry): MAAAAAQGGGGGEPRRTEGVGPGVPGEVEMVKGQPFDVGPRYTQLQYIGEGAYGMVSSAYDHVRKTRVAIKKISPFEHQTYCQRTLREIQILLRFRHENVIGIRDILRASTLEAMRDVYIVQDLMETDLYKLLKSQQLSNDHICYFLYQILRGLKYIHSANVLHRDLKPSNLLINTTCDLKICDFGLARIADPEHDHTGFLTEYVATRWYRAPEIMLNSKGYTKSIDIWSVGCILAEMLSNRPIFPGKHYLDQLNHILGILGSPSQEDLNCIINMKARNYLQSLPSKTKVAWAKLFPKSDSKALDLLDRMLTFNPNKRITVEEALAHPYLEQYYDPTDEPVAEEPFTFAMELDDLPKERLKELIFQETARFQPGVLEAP
How it was run: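 NCI-H1650 cells treated at 2 µM for 12 h, then lysed and protein-normalized by BCA. Proteins separated by SDS-PAGE and transferred to nitrocellulose. Membranes blocked in 5% milk, incubated with primary antibody overnight, then HRP anti-rabbit IgG for 2 h, with ECL detection.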

NCI-H1650 [3] = experiment: Induction of apoptosis in human NCI-H1650 cells assessed as early apoptotic cells at 0.5 uM after 12 hrs by Annexin V-FITC/PI staining based flow cytometry (reference value: 1.4%); format: functional
NCI-H1650 [4] = experiment: Induction of apoptosis in human NCI-H1650 cells assessed as necrotic cells at 1 uM after 12 hrs by Annexin V-FITC/PI staining based flow cytometry (reference value: 1.6%); format: functional
NCI-H1650 [5] = experiment: Induction of apoptosis in human NCI-H1650 cells assessed as viable cells at 2 uM after 12 hrs by Annexin V-FITC/PI staining based flow cytometry (reference value: 93.5%); format: functional; conditions: NCI-H1650, 12 h, read-out: Activity
NCI-H1650 [6] = experiment: Induction of apoptosis in human NCI-H1650 cells assessed as late apoptotic cells at 2 uM after 12 hrs by Annexin V-FITC/PI staining based flow cytometry (reference value: 3.5%); format: functional
NCI-H1650 [7] = experiment: Induction of apoptosis in human NCI-H1650 cells assessed as necrotic cells at 2 uM after 12 hrs by Annexin V-FITC/PI staining based flow cytometry (reference value: 1.6%); format: functional
NCI-H1650 [8] = experiment: Induction of apoptosis in human NCI-H1650 cells assessed as viable cells at 1 uM after 6 hrs by Annexin V-FITC/PI staining based flow cytometry (reference value: 93.5%); format: functional; conditions: NCI-H1650, 6 h, read-out: Activity
NCI-H1650 [9] = experiment: Induction of apoptosis in human NCI-H1650 cells assessed as early apoptotic cells at 1 uM after 6 hrs by Annexin V-FITC/PI staining based flow cytometry (reference value: 1.4%); format: functional
NCI-H1650 [10] = experiment: Induction of mitochondrial membrane depolarization in human NCI-H1650 cells assessed as intact mitochondrial membrane potential at 5 uM after 4 hrs by JC1 staining-based flow cytometric method (reference value: 61.6%); format: functional
[11] = biological target: pyruvate dehydrogenase kinase 1 (Homo sapiens) (UniProt Q15118); experiment: Inhibition of PDK1 (unknown origin) assessed as increase in PDC activity
Sequence of pyruvate dehydrogenase kinase 1 (Homo sapiens) (Q15118 whole entry, looked up): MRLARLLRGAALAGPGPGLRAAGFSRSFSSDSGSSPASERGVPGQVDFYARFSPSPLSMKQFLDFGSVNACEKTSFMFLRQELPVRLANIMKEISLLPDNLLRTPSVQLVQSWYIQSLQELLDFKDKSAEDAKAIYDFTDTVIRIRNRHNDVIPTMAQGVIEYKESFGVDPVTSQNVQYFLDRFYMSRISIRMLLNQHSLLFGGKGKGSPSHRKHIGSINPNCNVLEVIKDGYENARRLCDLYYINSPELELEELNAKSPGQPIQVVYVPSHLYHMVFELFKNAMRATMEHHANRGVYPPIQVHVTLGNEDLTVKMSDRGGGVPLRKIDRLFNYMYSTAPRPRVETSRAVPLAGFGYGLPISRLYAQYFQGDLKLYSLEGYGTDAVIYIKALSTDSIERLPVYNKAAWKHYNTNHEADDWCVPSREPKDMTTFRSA

[12] = biological target: pyruvate dehydrogenase kinase 1 (Homo sapiens) (UniProt Q15118); experiment: Inhibition of PDK1 in human NCI-H1650 cells assessed as reduction in PDC phosphorylation after 12 hrs by Western blot analysis

inhibition (INH) [2]: Not Active | inhibition [11]: Active | inhibition [12]: Dose-dependent effect
Compound: O=C(CCCCC[P+](c1ccccc1)(c1ccccc1)c1ccccc1)Oc1ccc(-c2ccc(C(=O)C(Cl)Cl)cc2)cc1[N+](=O)[O-].[Br-]
Activity (MCF7): Dose-dependent effect | IC50 (MCF7; Homo sapiens, MCF7, 72 h, read-out: IC50): 500 nM | Activity (A-375): Dose-dependent effect | IC50 (A-375; Homo sapiens, A-375, 72 h, read-out: IC50): 510 nM | selectivity ratio [1]: 15.6 | Activity (NCI-H1650 [3]): 2.1% | Activity (NCI-H1650 [4]): 1.2 - 1.4% | viability at 2 µM (NCI-H1650 [5]): 80.9% | Activity (NCI-H1650 [6]): 14% | Activity (NCI-H1650 [7]): 1.9% | viability at 1 µM (NCI-H1650 [8]): 92.4% | Activity (NCI-H1650 [9]): 2.2% | Activity (NCI-H1650 [10]): 19.8%
